Laboratory results taken from ChEMBL document CHEMBL1765011, “Synthesis and c-Met kinase inhibition of 3,5-disubstituted and 3,5,7-trisubstituted quinolines: identification of 3-(4-acetylpiperazin-1-yl)-5-(3-nitrobenzylamino)-7- (trifluoromethyl)quinoline as a novel anticancer agent” (J Med Chem, 2011).
Activity calls are given as the source filed them. The calls are words filed in the database; no cut-off is given here.

Experiments:
[1] = molecular target: T1, Hepatocyte growth factor receptor (Homo sapiens, UniProt P08581); experiment: Inhibition of c-Met in human MKN45 cells assessed as AKT phosphorylation at 0.1 to 3 uM after 4 hrs by Western blotting; type: cell-based; conditions: MKN-45
Summary of the method: (§1)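 Exponentially growing cells were exposed to compound for 4 h at 37 °C and lysed in SDS sample buffer. Lysates were resolved on 10% SDS-PAGE and blotted. Blots were probed for phospho- and total ERK1/2 and AKT, with GAPDH loading control, and detected by ECL.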

[2] = molecular target: Mast/stem cell growth factor receptor Kit (Homo sapiens, UniProt P10721); experiment: Inhibition of c-Kit
Summary of the method: (§2)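 ELISA on plates precoated with 20 μg/mL poly(Glu,Tyr) 4:1. Buffer: 10 μM ATP, 50 mM HEPES pH 7.4, 50 mM MgCl2, 0.5 mM MnCl2, 0.2 mM Na3VO4, 1 mM DTT, compound in 1% DMSO. Purified kinase was added and incubated 60 min at 37 °C. Phosphotyrosine was detected with PY99 then HRP anti-mouse IgG, o-phenylenediamine, A490. IC50 was taken from inhibition curves.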

[3] = Antitumor activity against human U87MG cells xenografted in nude mouse assessed as tumor growth inhibition at 100 mg/kg, ip qd for 14 days relative to control; type: functional, U-87MG ATCC; conditions: U-87 MG, 336 h, route intraperitoneal
Summary of the method: (§3)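 Tumor cells, (5-10)×10^6, were implanted sc in nude mice and grown to 700-800 mm3. Tumors were cut into 1 mm3 fragments and trocar-transplanted sc. At 100-150 mm3, mice were randomized (n = 6) to vehicle or ip dosing daily. Volumes were measured twice weekly by caliper, TV = length×width²/2. % inhibition used final-day versus day-1 change against vehicle, with Student's t test.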

[4] = test system: Mus musculus; experiment: Toxicity in mouse NIH/3T3 cells expressing TPR-Met xenografted nude mouse assessed as reduction in body weight at 100 mg/kg, ip qd for 14 days; type: organism-based, NIH3T3; set-up: dose 100 mg/kg, route intraperitoneal; conditions: in vivo, 336 h
[5] = test system: BaF3; experiment: Antiproliferative activity against mouse BAF3 cells expressing TPR-Met after 72 hrs in presence of IL-3; type: functional, cell-based; conditions: BaF3, 72 h
Summary of the method: (§4)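 Cells were seeded and exposed next day to a range of compound concentrations for 72 h. Proliferation was read by sulforhodamine B or MTT assay, and IC50 derived.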

[6] = Half life in mouse at 10 mg/kg, iv; type: ADME, organism-based; set-up: dose 10 mg/kg, route intravenous; conditions: in vivo
Summary of the method: (§5)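 Single iv dose of 10 mg/kg to mice, vehicle DMSO/Tween 80/normal saline. Clearance and half-life were derived from plasma concentration-time data. Average of three runs.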

[7] = test system: NIH3T3; experiment: Antiproliferative activity against mouse NIH/3T3 cells expressing TPR-Met after 72 hrs; type: functional, cell-based; conditions: NIH3T3, 72 h; summary of the method: as §4
[8] = test system: MCF7; experiment: Antiproliferative activity against human MCF7 cells after 72 hrs; conditions: MCF7, 72 h
[9] = molecular target: Hepatocyte growth factor receptor (Mus musculus) (UniProt P16056); experiment: Inhibition of TPR-MET autophosphorylation in mouse BaF3 cells after 4 hrs by Western blotting; type: cell-based
Summary of the method: (§6)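 Exponentially growing cells were treated with compound for 4 h at 37 °C and lysed in SDS sample buffer. Lysates were run on 10% SDS-PAGE and blotted to nitrocellulose. Blots were probed for phospho-c-Met and total c-Met, with GAPDH as loading control, and detected by ECL.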

[10] = Volume of distribution at steady state in mouse at 10 mg/kg, iv; type: ADME, organism-based; set-up: dose 10 mg/kg, route intravenous; conditions: in vivo, read-out: Vdss
[11] = molecular target: Hepatocyte growth factor receptor (Mus musculus) (UniProt P16056); experiment: Inhibition of TPR-c-Met phosphorylation expressed in mouse […] cells at 0.1 to 3 uM after 4 hrs by Western blotting; type: cell-based; summary of the method: as §6
[12] = test system: NCI-H1993; experiment: Antiproliferative activity against human NCI-H1993 cells after 72 hrs; conditions: NCI-H1993, 72 h
[13] = test system: NIH3T3; experiment: Antitumor activity against mouse NIH/3T3 cells expressing TPR-Met xenografted in nude mouse assessed as tumor growth inhibition at 100 mg/kg, ip qd for 14 days relative to control; type: functional; conditions: 336 h, route intraperitoneal; summary of the method: as §3
[14] = molecular target: Proto-oncogene tyrosine-protein kinase Src (Homo sapiens, UniProt P12931); experiment: Inhibition of c-Src; summary of the method: as §2
[15] = molecular target: T1, Hepatocyte growth factor receptor; experiment: Inhibition of c-Met in human H1993 cells assessed as AKT phosphorylation at 0.1 to 3 uM after 4 hrs by Western blotting; type: cell-based; summary of the method: as §1
[16] = Tmax in mouse at 20 mg/kg, po; type: ADME, organism-based; set-up: dose 20 mg/kg, route oral; conditions: in vivo
[17] = Cmax in mouse at 20 mg/kg, po; type: ADME, organism-based; set-up: dose 20 mg/kg, route oral; conditions: in vivo
Summary of the method: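 Oral 20 mg/kg single dose to mice, vehicle DMSO/Tween 80/normal saline. Cmax was read from the plasma concentration-time profile. Average of three runs.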

[18] = molecular target: Proto-oncogene tyrosine-protein kinase receptor Ret (Homo sapiens, UniProt P07949); experiment: Inhibition of RET
[19] = molecular target: Hepatocyte growth factor receptor (Mus musculus) (UniProt P16056); experiment: Inhibition of TPR-MET autophosphorylation in mouse NIH3T3 cells after 4 hrs by Western blotting; type: cell-based; summary of the method: as §6
[20] = molecular target: Vascular endothelial growth factor receptor 1 (Homo sapiens, UniProt P17948); experiment: Inhibition of Flt-1; summary of the method: as §2
[21] = molecular target: Vascular endothelial growth factor receptor 2 (Homo sapiens, UniProt P35968); experiment: Inhibition of KDR; summary of the method: as §2
[22] = molecular target: Hepatocyte growth factor receptor (Mus musculus) (UniProt P16056); experiment: Inhibition of TPR-c-Met phosphorylation expressed in mouse […] cells assessed as AKT phosphorylation at 0.1 to 3 uM after 4 hrs by Western blotting; type: cell-based; summary of the method: as §1
[23] = molecular target: Macrophage-stimulating protein receptor (Homo sapiens, UniProt Q04912); experiment: Inhibition of RON; summary of the method: as §2
[24] = molecular target: Tyrosine-protein kinase ABL1 (Homo sapiens, UniProt P00519); experiment: Inhibition of Abl; summary of the method: as §2
[25] = molecular target: Hepatocyte growth factor receptor (Mus musculus) (UniProt P16056); experiment: Inhibition of TPR-c-Met phosphorylation expressed in mouse […] cells assessed as ERK1/2 phosphorylation at 0.1 to 3 uM after 4 hrs by Western blotting; type: cell-based; summary of the method: as §1
[26] = test system: SNU1; experiment: Antiproliferative activity against human SNU1 cells after 72 hrs; conditions: SNU1, 72 h
[27] = test system: U-87MG ATCC; experiment: Antitumor activity against human U87MG cells xenografted in nude mouse assessed as tumor growth inhibition at 50 mg/kg, ip qd for 14 days relative to control; type: functional, organism-based; set-up: dose 50 mg/kg; summary of the method: as §3
[28] = molecular target: T1, Hepatocyte growth factor receptor; experiment: Inhibition of c-Met phosphorylation in human H1993 cells at 0.5 uM after 4 hrs by Western blotting; type: cell-based; summary of the method: as §6
[29] = Clearance in mouse at 10 mg/kg, iv; type: ADME, organism-based; set-up: dose 10 mg/kg, route intravenous; conditions: in vivo; summary of the method: as §5
[30] = molecular target: Insulin-like growth factor 1 receptor (Homo sapiens, UniProt P08069); experiment: Inhibition of IGF1R
[31] = molecular target: Receptor tyrosine-protein kinase erbB-2 (Homo sapiens, UniProt P04626); experiment: Inhibition of ErbB2; summary of the method: as §2
[32] = molecular target: Ephrin type-A receptor 2 (Homo sapiens, UniProt P29317); experiment: Inhibition of EPH-A2; summary of the method: as §2
[33] = molecular target: Hepatocyte growth factor receptor (Mus musculus) (UniProt P16056); experiment: Inhibition of TPR-c-Met phosphorylation expressed in mouse BAF3 cells assessed as ERK1/2 phosphorylation at 0.1 to 3 uM after 4 hrs by Western blotting; type: cell-based; summary of the method: as §1
[34] = molecular target: T1, Hepatocyte growth factor receptor; experiment: Inhibition of c-Met in human MKN45 cells assessed as ERK1/2 phosphorylation at 0.1 to 3 uM after 4 hrs by Western blotting; type: cell-based; conditions: MKN-45; summary of the method: as §1
[35] = molecular target: T1, Hepatocyte growth factor receptor; experiment: Inhibition of c-Met phosphorylation in human H1993 cells at 0.1 to 3 uM after 4 hrs by Western blotting; type: cell-based; summary of the method: as §6

T1 sequence (P08581 whole entry): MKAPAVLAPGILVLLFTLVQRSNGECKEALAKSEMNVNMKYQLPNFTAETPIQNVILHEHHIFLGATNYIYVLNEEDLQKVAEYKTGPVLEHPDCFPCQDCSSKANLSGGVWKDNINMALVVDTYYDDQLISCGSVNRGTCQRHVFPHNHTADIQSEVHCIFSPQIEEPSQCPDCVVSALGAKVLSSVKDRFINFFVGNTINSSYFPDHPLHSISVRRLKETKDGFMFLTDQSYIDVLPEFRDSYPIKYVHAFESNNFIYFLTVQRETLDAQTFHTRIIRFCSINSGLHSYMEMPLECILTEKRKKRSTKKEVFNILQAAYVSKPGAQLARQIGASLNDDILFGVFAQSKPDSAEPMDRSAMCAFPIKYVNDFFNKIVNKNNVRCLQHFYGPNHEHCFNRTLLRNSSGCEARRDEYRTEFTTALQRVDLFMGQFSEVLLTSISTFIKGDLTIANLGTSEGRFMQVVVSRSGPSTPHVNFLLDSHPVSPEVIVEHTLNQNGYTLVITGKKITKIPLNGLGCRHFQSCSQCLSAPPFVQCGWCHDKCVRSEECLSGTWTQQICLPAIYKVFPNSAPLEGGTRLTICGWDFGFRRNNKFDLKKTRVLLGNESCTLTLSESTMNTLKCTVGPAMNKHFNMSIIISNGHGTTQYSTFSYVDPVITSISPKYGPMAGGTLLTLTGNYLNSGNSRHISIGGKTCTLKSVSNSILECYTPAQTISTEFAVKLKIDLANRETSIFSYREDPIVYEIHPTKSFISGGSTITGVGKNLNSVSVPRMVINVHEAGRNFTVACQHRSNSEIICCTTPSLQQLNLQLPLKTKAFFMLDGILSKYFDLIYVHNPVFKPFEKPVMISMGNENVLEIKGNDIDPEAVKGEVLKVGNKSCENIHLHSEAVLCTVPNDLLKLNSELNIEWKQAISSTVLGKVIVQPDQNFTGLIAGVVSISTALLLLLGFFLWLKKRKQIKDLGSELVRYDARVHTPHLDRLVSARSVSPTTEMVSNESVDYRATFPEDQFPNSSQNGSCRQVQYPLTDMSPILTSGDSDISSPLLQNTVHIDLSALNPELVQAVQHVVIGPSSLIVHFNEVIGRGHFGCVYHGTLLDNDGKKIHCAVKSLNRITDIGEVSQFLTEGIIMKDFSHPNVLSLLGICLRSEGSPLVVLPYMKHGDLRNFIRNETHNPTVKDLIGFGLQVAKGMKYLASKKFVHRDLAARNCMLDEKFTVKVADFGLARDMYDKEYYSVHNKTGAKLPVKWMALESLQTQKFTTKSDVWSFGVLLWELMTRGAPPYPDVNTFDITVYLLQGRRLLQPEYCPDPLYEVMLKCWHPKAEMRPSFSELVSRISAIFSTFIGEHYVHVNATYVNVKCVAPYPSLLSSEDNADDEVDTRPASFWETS
Sequence of Hepatocyte growth factor receptor (Mus musculus) (P16056 whole entry): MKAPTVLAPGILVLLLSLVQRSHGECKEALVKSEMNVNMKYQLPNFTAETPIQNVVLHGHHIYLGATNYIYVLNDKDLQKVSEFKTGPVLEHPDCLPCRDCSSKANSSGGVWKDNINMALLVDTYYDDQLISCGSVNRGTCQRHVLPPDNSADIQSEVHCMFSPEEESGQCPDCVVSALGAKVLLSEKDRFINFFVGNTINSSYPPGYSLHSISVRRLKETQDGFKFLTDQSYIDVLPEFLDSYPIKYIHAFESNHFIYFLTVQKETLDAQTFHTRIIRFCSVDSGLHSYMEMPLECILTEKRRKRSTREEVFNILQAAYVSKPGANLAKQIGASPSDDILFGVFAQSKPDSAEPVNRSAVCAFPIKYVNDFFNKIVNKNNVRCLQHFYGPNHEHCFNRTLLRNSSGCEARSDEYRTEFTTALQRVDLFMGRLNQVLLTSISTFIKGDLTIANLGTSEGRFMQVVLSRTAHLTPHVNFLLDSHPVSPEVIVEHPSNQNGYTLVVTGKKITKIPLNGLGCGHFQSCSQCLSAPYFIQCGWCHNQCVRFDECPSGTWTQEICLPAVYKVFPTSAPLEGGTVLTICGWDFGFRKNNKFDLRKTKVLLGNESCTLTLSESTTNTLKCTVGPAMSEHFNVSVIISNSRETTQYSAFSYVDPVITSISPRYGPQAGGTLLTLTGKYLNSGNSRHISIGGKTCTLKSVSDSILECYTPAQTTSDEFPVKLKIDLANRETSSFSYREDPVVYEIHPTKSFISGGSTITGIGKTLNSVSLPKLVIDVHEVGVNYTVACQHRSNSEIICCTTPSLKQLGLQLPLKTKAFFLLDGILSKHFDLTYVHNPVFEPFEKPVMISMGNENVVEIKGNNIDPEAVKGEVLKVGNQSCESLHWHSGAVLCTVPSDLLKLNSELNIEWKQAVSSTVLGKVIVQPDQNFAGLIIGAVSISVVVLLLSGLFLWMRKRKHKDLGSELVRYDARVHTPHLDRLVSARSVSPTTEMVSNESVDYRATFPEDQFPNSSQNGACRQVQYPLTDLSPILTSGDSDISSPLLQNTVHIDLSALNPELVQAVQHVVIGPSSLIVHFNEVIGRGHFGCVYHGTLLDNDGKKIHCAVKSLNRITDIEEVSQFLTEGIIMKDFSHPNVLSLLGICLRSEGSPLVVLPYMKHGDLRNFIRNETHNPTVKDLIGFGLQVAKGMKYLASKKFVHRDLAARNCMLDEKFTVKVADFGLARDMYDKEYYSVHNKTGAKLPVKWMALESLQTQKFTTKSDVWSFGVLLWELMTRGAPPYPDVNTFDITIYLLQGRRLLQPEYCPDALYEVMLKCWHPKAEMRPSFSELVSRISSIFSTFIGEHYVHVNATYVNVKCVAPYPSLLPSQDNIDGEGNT
Sequence of Ephrin type-A receptor 2 (P29317 whole entry): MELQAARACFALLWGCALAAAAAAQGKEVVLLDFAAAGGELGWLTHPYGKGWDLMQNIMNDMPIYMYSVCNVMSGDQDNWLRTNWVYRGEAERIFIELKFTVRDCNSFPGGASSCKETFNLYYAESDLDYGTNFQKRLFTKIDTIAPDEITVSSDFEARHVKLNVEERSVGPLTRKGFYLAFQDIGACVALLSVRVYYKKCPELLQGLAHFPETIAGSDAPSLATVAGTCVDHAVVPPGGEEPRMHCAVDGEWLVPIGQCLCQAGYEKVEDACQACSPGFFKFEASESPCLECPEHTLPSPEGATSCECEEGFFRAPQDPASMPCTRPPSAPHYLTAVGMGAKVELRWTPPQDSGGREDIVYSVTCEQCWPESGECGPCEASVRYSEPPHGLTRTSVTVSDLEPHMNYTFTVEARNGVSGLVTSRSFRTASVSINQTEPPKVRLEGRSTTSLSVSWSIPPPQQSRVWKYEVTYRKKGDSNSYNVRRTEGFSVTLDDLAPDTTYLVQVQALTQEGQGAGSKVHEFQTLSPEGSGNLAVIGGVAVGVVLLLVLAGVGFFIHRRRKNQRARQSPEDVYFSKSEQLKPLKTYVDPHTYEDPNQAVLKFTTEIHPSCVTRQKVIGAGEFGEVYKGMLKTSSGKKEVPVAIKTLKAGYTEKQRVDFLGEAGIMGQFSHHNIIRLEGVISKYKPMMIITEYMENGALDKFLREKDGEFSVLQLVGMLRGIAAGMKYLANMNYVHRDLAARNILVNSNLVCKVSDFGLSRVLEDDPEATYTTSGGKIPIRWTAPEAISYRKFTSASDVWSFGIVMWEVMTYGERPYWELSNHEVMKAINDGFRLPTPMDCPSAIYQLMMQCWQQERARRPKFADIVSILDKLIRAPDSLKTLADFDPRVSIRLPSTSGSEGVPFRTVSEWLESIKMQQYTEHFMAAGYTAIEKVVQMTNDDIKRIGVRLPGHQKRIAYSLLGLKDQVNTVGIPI
Sequence of Tyrosine-protein kinase ABL1 (P00519 whole entry): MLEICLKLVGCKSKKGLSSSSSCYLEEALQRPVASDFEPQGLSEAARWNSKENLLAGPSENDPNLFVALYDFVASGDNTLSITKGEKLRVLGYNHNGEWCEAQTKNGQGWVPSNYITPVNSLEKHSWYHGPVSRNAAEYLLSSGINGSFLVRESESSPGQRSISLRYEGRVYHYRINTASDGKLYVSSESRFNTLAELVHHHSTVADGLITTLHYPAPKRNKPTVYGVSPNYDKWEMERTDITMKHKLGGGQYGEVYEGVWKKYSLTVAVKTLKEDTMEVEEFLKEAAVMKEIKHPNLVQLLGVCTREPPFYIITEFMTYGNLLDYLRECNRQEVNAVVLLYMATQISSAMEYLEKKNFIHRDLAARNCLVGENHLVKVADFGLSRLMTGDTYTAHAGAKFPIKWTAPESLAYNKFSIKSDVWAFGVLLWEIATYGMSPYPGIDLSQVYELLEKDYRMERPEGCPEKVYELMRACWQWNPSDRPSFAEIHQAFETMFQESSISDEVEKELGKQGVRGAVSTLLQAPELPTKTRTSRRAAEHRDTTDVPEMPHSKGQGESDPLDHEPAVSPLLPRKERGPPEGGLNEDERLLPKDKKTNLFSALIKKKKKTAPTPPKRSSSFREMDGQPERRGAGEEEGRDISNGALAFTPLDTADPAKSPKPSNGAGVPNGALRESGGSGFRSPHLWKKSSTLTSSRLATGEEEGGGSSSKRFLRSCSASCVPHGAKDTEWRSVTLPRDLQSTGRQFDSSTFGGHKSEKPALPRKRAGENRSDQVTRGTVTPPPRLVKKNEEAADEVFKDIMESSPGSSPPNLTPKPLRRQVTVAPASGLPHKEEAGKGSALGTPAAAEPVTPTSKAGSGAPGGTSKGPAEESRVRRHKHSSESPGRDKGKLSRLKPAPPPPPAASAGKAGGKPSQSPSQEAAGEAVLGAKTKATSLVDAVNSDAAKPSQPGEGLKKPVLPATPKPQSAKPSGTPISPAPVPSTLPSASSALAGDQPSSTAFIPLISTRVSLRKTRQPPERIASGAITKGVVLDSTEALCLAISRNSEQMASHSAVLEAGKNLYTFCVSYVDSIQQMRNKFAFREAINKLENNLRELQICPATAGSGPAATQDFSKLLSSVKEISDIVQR

CC(=O)N1CCN(c2cnc3cc(C(F)(F)F)cc(NCc4cccc([N+](=O)[O-])c4)c3c2)CC1
inhibition [1]: Active | IC50 [2]: > 10 µM | inhibition in vivo at 100 mg/kg [3]: 69% | Activity [4]: Non-toxic | IC50 [5]: 12.2 µM | half-life [6]: 3.25 h | IC50 [7]: 2 µM | IC50 [8]: 16 µM | inhibition [9]: Dose-dependent effect | Vd [10]: 16.7 L/kg | inhibition [11]: Active | IC50 [12]: 5.3 µM | inhibition in vivo at 100 mg/kg [13]: 68% | IC50 [14]: > 10 µM | inhibition [15]: Active | Tmax [16]: 3 h | Cmax [17]: 316 ng/mL | IC50 [18]: > 10 µM | inhibition [19]: Dose-dependent effect | IC50 [20]: > 10 µM | IC50 [21]: > 10 µM | inhibition [22]: Active | IC50 [23]: > 10 µM | IC50 [24]: > 10 µM | inhibition [25]: Active | IC50 [26]: ≥ 50 µM | inhibition [27]: Active | inhibition [28]: Active | clearance [29]: 59.8 mL/min/kg | IC50 [30]: > 10 µM | IC50 [31]: > 10 µM | IC50 [32]: > 10 µM | inhibition [33]: Active | inhibition [34]: Active | inhibition [35]: Active
